From ChEMBL document CHEMBL1909525, “Synthesis and anticonvulsant activity of novel 2,6-diketopiperazine derivatives. Part 1: perhydropyrrole[1,2-a]pyrazines” (Eur J Med Chem, 2011)
Activity calls are given as the source filed them. The calls are words filed in the database; no cut-off is given here.

Assays:
Rattus norvegicus [1] = assay: Anticonvulsant activity in po dosed albino Sprague-Dawley rat assessed as protection against maximal electroshock-induced seizure after 0.25 hrs; type: functional
How it was run: (§1)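 Rats dosed orally, compound in 0.5% methylcellulose. MES at 150 mA, 60 Hz, 0.2 s; scMET with pentylenetetrazole 70 mg/kg s.c. plus 30 min observation; rotorod for toxicity.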

Mus musculus [2] = assay: Anticonvulsant activity in ip dosed albino Carworth Farms No.1 mouse assessed as protection against subcutaneous metrazol-induced seizure after 0.25 hrs; type: functional; settings: albino Carworth Farms No.1, 0.25 h
How it was run: (§2)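 Mouse quantification at the time of peak effect, compound given i.p. in 0.5% methylcellulose. Groups of at least eight mice received varied doses until at least two points fell between 100 and 0% response. ED50 (MES, scMET) and TD50 (rotorod) with 95% CI by probit analysis (Finney). PI = TD50/ED50 MES.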

Mus musculus [3] = assay: Anticonvulsant activity in ip dosed albino Carworth Farms No.1 mouse assessed as protection against maximal electroshock-induced seizure after 0.25 hrs; type: functional; settings: albino Carworth Farms No.1, ip; how it was run: as §2
Rattus norvegicus [4] = organism: Rattus norvegicus; assay: Protective index, ratio of TD50 for albino Sprague-Dawley rat to ED50 for albino Sprague-Dawley rat by maximal electroshock-induced seizure test; type: functional
Rattus norvegicus [5] = assay: Anticonvulsant activity in po dosed albino Sprague-Dawley rat assessed as protection against subcutaneous metrazol-induced seizure after 0.25 hrs; type: functional; how it was run: as §1
Mus musculus [6] = assay: Anticonvulsant activity in ip dosed albino Carworth Farms No.1 mouse assessed as time needs to show peak effect for protection against maximal electroshock-induced seizure; type: functional
Mus musculus [7] = organism: Mus musculus; assay: Protective index, ratio of TD50 for albino Carworth Farms No.1 mouse to ED50 for albino Carworth Farms No.1 mouse by maximal electroshock-induced seizure test; type: functional
How it was run: (§3)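 Mouse quantification at the time of peak effect, compound given i.p. in 0.5% methylcellulose. Groups of at least eight mice received varied doses until at least two points fell between 100 and 0% response. PI = TD50/ED50 MES.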

Rattus norvegicus [8] = assay: Anticonvulsant activity in po dosed albino Sprague-Dawley rat assessed as time needs to show peak effect for protection against maximal electroshock-induced seizure after 0.25 hrs; type: functional; how it was run: as §1
[9] = Neurotoxicity in po dosed albino Sprague-Dawley rat assessed as motor impairment after 0.25 hrs by rotarod test; type: toxicity, organism-based; settings: in vivo; how it was run: as §1
[10] = Neurotoxicity in ip dosed albino Carworth Farms No.1 mouse assessed as motor impairment after 0.25 hrs by rotarod test; type: toxicity, organism-based; settings: Carworth Farms No.1 (albino), in vivo; how it was run: as §3
Mus musculus [11] = assay: Anticonvulsant activity in ip dosed albino Carworth Farms No.1 mouse assessed as time needs to show peak effect for electric-current for 3 secs-induced seizure after 0.25 hrs by 6Hz minimal clonic seizure test; type: functional
Mus musculus [12] = assay: Anticonvulsant activity in albino Carworth Farms No.1 mouse assessed as protection against subcutaneous metrazol-induced seizure at 100 mg/kg, ip after 0.5 hrs; type: functional, organism-based; design: dose 100 mg/kg
How it was run: (§4)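 Mouse scMET test. Compound given i.p. (30, 100 or 300 mg/kg) in 0.5% methylcellulose. Pentylenetetrazole 85 mg/kg (CD97) given s.c. at 0.5 or 4 h, then mice observed for 30 min. Protection is absence of clonic spasms; scored as protected/tested.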

Mus musculus [13] = assay: Neurotoxicity in albino Carworth Farms No.1 mouse assessed as motor impairment at 30 mg/kg, ip after 4 hrs by rotarod test; type: toxicity, organism-based; design: dose 30 mg/kg, route intraperitoneal; settings: in vivo
How it was run: (§5)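 Rotorod neurotoxicity in mice at 6 r.p.m. Compound given i.p. (30, 100, 300 mg/kg) in 0.5% methylcellulose; tested at 30 min and 4 h. Impairment is inability to keep equilibrium on the rod for a given time; scored as impaired/tested.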

Mus musculus [14] = assay: Neurotoxicity in albino Carworth Farms No.1 mouse assessed as motor impairment at 30 mg/kg, ip after 0.5 hrs by rotarod test; type: toxicity, organism-based; design: dose 30 mg/kg, route intraperitoneal; settings: in vivo; how it was run: as §5
Mus musculus [15] = assay: Anticonvulsant activity in albino Carworth Farms No.1 mouse assessed as protection against maximal electroshock-induced seizure at 30 mg/kg, ip after 4 hrs; type: functional, organism-based; design: dose 30 mg/kg
How it was run: (§6)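 Mouse MES test with compound given i.p. (30, 100 or 300 mg/kg) in 0.5% methylcellulose; tested at 0.5 and 4 h. Corneal stimulus of 50 mA at 60 Hz for 0.2 s, electrodes primed with 0.5% butacaine in 0.9% NaCl. Protection is abolition of hindlimb tonic extension; scored as protected/tested.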

Mus musculus [16] = assay: Neurotoxicity in albino Carworth Farms No.1 mouse assessed as motor impairment at 300 mg/kg, ip after 0.5 hrs by rotarod test; type: toxicity, organism-based; design: dose 300 mg/kg, route intraperitoneal; settings: in vivo; how it was run: as §5
Mus musculus [17] = assay: Anticonvulsant activity in albino Carworth Farms No.1 mouse assessed as protection against maximal electroshock-induced seizure at 100 mg/kg, ip after 0.5 hrs; type: functional, organism-based; design: dose 100 mg/kg; how it was run: as §6
Mus musculus [18] = assay: Neurotoxicity in albino Carworth Farms No.1 mouse assessed as motor impairment at 100 mg/kg, ip after 0.5 hrs by rotarod test; type: toxicity, organism-based; design: dose 100 mg/kg, route intraperitoneal; settings: in vivo; how it was run: as §5
Mus musculus [19] = assay: Anticonvulsant activity in albino Carworth Farms No.1 mouse assessed as protection against maximal electroshock-induced seizure at 300 mg/kg, ip after 4 hrs; type: functional, organism-based; design: dose 300 mg/kg; how it was run: as §6
Mus musculus [20] = assay: Anticonvulsant activity in albino Carworth Farms No.1 mouse assessed as protection against subcutaneous metrazol-induced seizure at 100 mg/kg, ip after 4 hrs; type: functional, organism-based; design: dose 100 mg/kg; how it was run: as §4
Mus musculus [21] = assay: Anticonvulsant activity in albino Carworth Farms No.1 mouse assessed as protection against subcutaneous metrazol-induced seizure at 300 mg/kg, ip after 0.5 hrs; type: functional, organism-based; design: dose 300 mg/kg; how it was run: as §4
Mus musculus [22] = assay: Anticonvulsant activity in albino Carworth Farms No.1 mouse assessed as protection against maximal electroshock-induced seizure at 30 mg/kg, ip after 0.5 hrs; type: functional, organism-based; design: dose 30 mg/kg; how it was run: as §6
Mus musculus [23] = assay: Anticonvulsant activity in albino Carworth Farms No.1 mouse assessed as protection against maximal electroshock-induced seizure at 100 mg/kg, ip after 4 hrs; type: functional, organism-based; design: dose 100 mg/kg; how it was run: as §6
Mus musculus [24] = assay: Neurotoxicity in albino Carworth Farms No.1 mouse assessed as motor impairment at 300 mg/kg, ip after 4 hrs by rotarod test; type: toxicity, organism-based; design: dose 300 mg/kg, route intraperitoneal; settings: in vivo; how it was run: as §5
Mus musculus [25] = assay: Anticonvulsant activity in albino Carworth Farms No.1 mouse assessed as protection against subcutaneous metrazol-induced seizure at 30 mg/kg, ip after 0.5 hrs; type: functional, organism-based; design: dose 30 mg/kg; how it was run: as §4
Mus musculus [26] = assay: Anticonvulsant activity in albino Carworth Farms No.1 mouse assessed as protection against subcutaneous metrazol-induced seizure at 30 mg/kg, ip after 4 hrs; type: functional, organism-based; design: dose 30 mg/kg; how it was run: as §4
Mus musculus [27] = assay: Anticonvulsant activity in albino Carworth Farms No.1 mouse assessed as protection against maximal electroshock-induced seizure at 300 mg/kg, ip after 0.5 hrs; type: functional, organism-based; design: dose 300 mg/kg; how it was run: as §6
Mus musculus [28] = assay: Anticonvulsant activity in albino Carworth Farms No.1 mouse assessed as protection against subcutaneous metrazol-induced seizure at 300 mg/kg, ip after 4 hrs; type: functional, organism-based; design: dose 300 mg/kg; how it was run: as §4
Mus musculus [29] = assay: Anticonvulsant activity in albino Carworth Farms No.1 mouse assessed as protection against electric-current for 3 secs-induced seizure at 100 mg/kg, ip after 0.5 hrs by 6Hz minimal clonic seizure test; type: functional
How it was run: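 6 Hz psychomotor seizure test in mice. Compound given i.p. as a suspension in 0.5% methylcellulose. Corneal stimulation at 32 mA, 0.2-ms monopolar rectangular pulses at 6 Hz for 3 s, from a constant-current device. Tests run 0.25–4 h after dosing. A mouse counted as protected if it resumed normal exploratory behaviour within 10 s; scored as protected/tested.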

Row | Compound | Activity (Mus musculus [12]) | Activity (Mus musculus [13]) | Activity (Mus musculus [14]) | Activity (Mus musculus [15]) | Activity (Mus musculus [16]) | Activity (Mus musculus [17]) | Activity (Mus musculus [18]) | Activity (Mus musculus [19]) | Activity (Mus musculus [20]) | Activity (Mus musculus [21]) | Activity (Mus musculus [22]) | Activity (Mus musculus [23]) | Activity (Mus musculus [24]) | Activity (Mus musculus [25]) | Activity (Mus musculus [26]) | Activity (Mus musculus [27]) | Activity (Mus musculus [28]) | further results
1 | O=C1NC(=O)C(c2ccccc2)(c2ccccc2)N1 [PHENYTOIN] |  |  |  |  |  |  |  |  |  |  |  |  |  |  |  |  |  | ED50 (Rattus norvegicus [1]): 28.1 mg/kg; ED50 (Mus musculus [2]): > 50 mg/kg; ED50 (Mus musculus [3]): 5.64 mg/kg; Ratio TD50/ED50 (Rattus norvegicus [4]): >36.6; ED50 (Rattus norvegicus [5]): > 500 mg/kg; Time (Mus musculus [6]): 1 h; Ratio TD50/ED50 (Mus musculus [7]): 7.3; Time (Rattus norvegicus [8]): 4 h; TD50 at 0.25 h [9]: > 1000 mg/kg
2 | CC[C@@H](C(N)=O)N1CCCC1=O |  |  |  |  |  |  |  |  |  |  |  |  |  |  |  |  |  | TD50 at 0.25 h [10]: > 500 mg/kg; Time (Mus musculus [11]): 1 h
3 | O=C1CN2CCC[C@H]2C(=O)N1 | inactive | Non-toxic | Non-toxic | inactive | Non-toxic | inactive | Non-toxic | inactive | inactive | inactive | inactive | inactive | Non-toxic | inactive | inactive | inactive | inactive | 
4 | COC(=O)[C@@H](c1ccccc1)N1CCC[C@H]1C(N)=O |  |  |  |  | Toxic |  |  |  |  |  |  |  |  |  |  |  |  | Activity (Mus musculus [29]): Active
5 | CN1C(=O)[C@H](c2ccccc2)N2CCC[C@H]2C1=O.Cl | inactive | Non-toxic | Non-toxic | inactive | Toxic | inactive | Non-toxic | inactive | inactive | Active | inactive | inactive | Non-toxic | inactive | inactive | Active | inactive | 
